Source: ChEMBL document CHEMBL1146282, “Novel beta-lactam derivatives: potent and selective inhibitors of the chymotrypsin-like activity of the human 20S proteasome” (Bioorg Med Chem Lett, 2007)
Activity calls are given as the source filed them. No cut-off for these calls is given here.

What was measured:
[1] = Inhibition of chymotrypsin-like activity of human 20S proteasome
Summary of the method: (§1)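 Human 20S proteasome purified in-house from blood, assayed in vitro with fluorogenic AMC peptides: Suc-Leu-Leu-Val-Tyr-AMC (chymotrypsin-like), Boc-Leu-Arg-Arg-AMC (trypsin-like), Z-Leu-Leu-Glu-AMC (post-glutamyl-peptide hydrolytic-like). Hydrolysis followed by fluorescence rise (ex 355/em 460 nm). IC50 taken from initial linear rates, as inhibitor concentration halving the proteasome-catalysed hydrolysis rate.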

[2] = organism: Homo sapiens; assay: Inhibition of chymotrypsin at 25 uM
[3] = Inhibition of post-glutamyl-peptide hydrolytic activity of human 20S proteasome; summary of the method: as §1
[4] = organism: Homo sapiens; assay: Inhibition of thrombin at 25 uM
[5] = organism: Homo sapiens; assay: Selectivity for chymotrypsin-like activity of human 20S proteasome over trypsin-like activity of human 20S proteasome
[6] = organism: Homo sapiens; assay: Inhibition of calpain at 25 uM
[7] = system: MDA-MB-435; assay: Antiproliferative activity against human MDA-MB-435 cells by MTT assay; format: functional, cell-based
Summary of the method: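 MDA-MB-435 human breast carcinoma cells grown in MEM with 10% FCS, penicillin/streptomycin, 4 mM L-glutamine, 1 mM sodium pyruvate, non-essential amino acids and 20 mM Hepes. Compound exposure for 24, 48 or 72 h. Proliferation read by MTT-based CellTiter96 assay.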

[8] = organism: Homo sapiens; assay: Selectivity for chymotrypsin-like activity of human 20S proteasome over post-glutamyl-peptide hydrolytic activity of human 20S proteasome
[9] = Inhibition of trypsin-like activity of human 20S proteasome; summary of the method: as §1

Row | Compound | IC50 [1] | Activity [2] | IC50 [3] | Activity [4] | Ratio [5] | Activity [6] | IC50 [7] | Ratio [8] | IC50 [9]
1 | CC(C)C[C@@]1(NC(=O)[C@@H](NC(=O)[C@H](Cc2ccccc2)NC(=O)Cc2cccc(Oc3ccccc3)c2)C(C)C)CNC1=O | 20 nM | inactive | > 20000 nM | inactive | 350 | inactive | 1200 nM | > 350 | –
2 | COc1ccc(C[C@H](NC(=O)Cc2cccc(Oc3ccccc3)c2)C(=O)N[C@@H](C(=O)N[C@@]2(Cc3ccccc3)CNC2=O)C(C)(C)C)c(OC)c1OC | 4 nM | – | – | – | – | – | – | – | –
3 | COc1ccc(C[C@H](NC(=O)Cc2cccc(Oc3ccccc3)c2)C(=O)N[C@H](C(=O)N[C@]2(Cc3ccccc3)CNC2=O)C(C)C)c(OC)c1OC | 1.4 nM | inactive | > 20000 nM | inactive | 350 | inactive | 32 nM | > 350 | 19000 nM
4 | CC(C)C[C@]1(NC(=O)[C@@H](NC(=O)[C@H](Cc2ccccc2)NC(=O)Cc2cccc(Oc3ccccc3)c2)C(C)C)CNC1=O | 38000 nM | – | – | – | – | – | – | – | –
5 | COc1ccc(C[C@H](NC(=O)OCc2ccccc2)C(=O)N[C@H](C(=O)N[C@@]2(Cc3ccccc3)CNC2=O)C(C)C)c(OC)c1OC | 1400 nM | – | – | – | – | – | – | – | –
6 | COc1ccc(C[C@H](NC(=O)Cc2cccc(Oc3ccccc3)c2)C(=O)N[C@H](C(=O)N[C@@]2(Cc3ccccc3)CNC2=O)C(C)(C)C)c(OC)c1OC | 280 nM | – | – | – | – | – | – | – | –

Continued by falling IC50 [1], values first:

Row | IC50 [1] | Activity [2] | IC50 [3] | Activity [4] | Ratio [5] | Activity [6] | IC50 [7] | Ratio [8] | IC50 [9] | Compound
7 | 1300 nM | – | – | – | – | – | – | – | – | COc1ccc(C[C@H](NC(=O)Cc2cccc(Oc3ccccc3)c2)C(=O)N[C@H](C(=O)N[C@@]2(CC(C)C)CNC2=O)C(C)C)c(OC)c1OC
8 | 170 nM | – | – | – | – | – | – | – | – | COc1ccc(C[C@H](NC(=O)Cc2cccc(Oc3ccccc3)c2)C(=O)N[C@H](C(=O)N[C@@]2(Cc3ccccc3)CNC2=O)C(C)C)c(OC)c1OC
9 | 5 nM | – | – | – | – | – | – | – | – | COc1ccc(C[C@H](NC(=O)OCc2ccccc2)C(=O)N[C@H](C(=O)N[C@]2(Cc3ccccc3)CNC2=O)C(C)C)c(OC)c1OC
10 | 2.5 nM | inactive | > 100000 nM | inactive | 350 | inactive | 34 nM | > 350 | 1100 nM | COc1ccc(C[C@H](NC(=O)Cc2cccc(Oc3ccccc3)c2)C(=O)N[C@H](C(=O)N[C@]2(CC(C)C)CNC2=O)C(C)C)c(OC)c1OC
